This is an account of results in ChEMBL document CHEMBL4359867, “Design, synthesis and biological evaluation of novel 4-anilinoquinazoline derivatives as hypoxia-selective EGFR and VEGFR-2 dual inhibitors” (Eur J Med Chem, 2019).

Activity calls are given as the source filed them. The calls are words filed in the database; no cut-off is given here.

The nature of series [1]: Toxicity in Balb/c mouse xenografted with human A549 cells assessed as effect on weight loss at 10 mg/kg, po measured up to 17 days. It is filed as organism-based. Particulars: in vivo, 408 h. The method, boiled down: (§1)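 Male BALB/c-nu mice, 1 × 10^7 A549 cells implanted sc in the flank. Dosing began seven days after implantation: 10 mg/kg oral, daily for 17 days, 5 mice per group, with a vehicle control group. Tumour size measured daily by caliper, with body weight and clinical signs also recorded daily. TGI calculated from volume changes relative to starting volumes versus control.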

Series [2] deals with NCI-H446. In words: Antiproliferative activity against human NCI-H446 cells assessed as inhibition of cell growth at 0.5 uM after 48 hrs under hypoxic condition (200 uM CoCl2) by CCk-8 assay relative to control (reference value: 65.84%). It is filed as functional. The method, boiled down:
(§2)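 RPMI-1640 with 10% fetal calf serum. Compounds dissolved in DMSO. Hypoxia produced chemically with cobalt(II) chloride; normoxic wells received no CoCl2. Viability read by CCK-8 (WST-8) at 450 nm, and inhibition ratio calculated against untreated control.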

Series [3] concerns A549. The experiment in a line: Downregulation of VEGF expression in human A549 cells at 5 uM after 24 hrs under hypoxic condition by q-PCR analysis relative to control. It is filed as functional.
Series [4] deals with A549. The experiment in a line: Antitumour activity against human A549 cells xenografted in Balb/c mouse assessed as tumour growth inhibition at 10 mg/kg, po administered daily and mesured at day 17 relative to control. It is filed as functional. Particulars: 408 h, read-out: TGI. The method, boiled down:
as §1
(A xenograft is tissue or cells of one species grown in another, often human tumour cells in immunodeficient mice.)

A short description of series [5]: Toxicity in Balb/c mouse assessed as effect on clinical signs at 100 mg/kg, po administered 5 times per week for 2 weeks. It is filed as organism-based. Particulars: in vivo, 336 h. The method, boiled down: (§3)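 Male BALB/c-nu mice dosed orally at 100 mg/kg, five times a week for two weeks with two days off each weekend. Clinical signs of toxicity and body weight monitored.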

Series [6] relates to NCI-H446. In words: Antiproliferative activity against human NCI-H446 cells assessed as hypoxic sensitive enhancement ratio in presence of Cocl2 under irradiation. It is filed as functional.
Series [7] relates to NCI-H446. The experiment in a line: Antiproliferative activity against human NCI-H446 cells assessed as inhibition of cell growth at 0.5 uM in hypoxia condition (200 uM CoCl2) and under irradiation at 8 Gy for 24 hrs and measured after 24 hrs by CCK8 assay (reference value: 68.77%). In kind it is functional.
The subject of series [8] is A549. In words: Antitumour activity against human A549 cells xenografted in po dosed Balb/c mouse assessed as tumour growth inhibition administered daily for 18 days and […]. It is filed as functional, organism-based.
Series [9] concerns the target Epidermal growth factor receptor (Homo sapiens, UniProt P00533). In words: Inhibition of N-terminal GST-tagged human EGFR cytoplasmic domain (669 to 1210 residues) expressed in baculovirus expression system using FAM-22 peptide as substrate incubated for 10 mins followed by substrate addition by caliper method.
Series [10] deals with A549. The experiment in a line: Antiproliferative activity against human A549 cells assessed as inhibition of cell growth at 0.5 uM after 48 hrs under hypoxic condition (200 uM CoCl2) by CCk-8 assay relative to control (reference value: 59.94%). It is filed as functional. Put shortly:
as §2

Series [11] has as its system A549. In words: Antitumour activity against human A549 cells xenografted in Balb/c mouse assessed as tumour growth inhibition at 15 mg/kg, po administered daily and measured at day 18 relative to control. In kind it is functional. As to conditions: 432 h, read-out: TGI. The method, boiled down:
(§4)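 Male BALB/c-nu mice carrying sc flank A549 xenografts (1 × 10^7 cells). Dosing began 6–7 days post-inoculation, with oral 5, 15 or 50 mg/kg daily for 18 days and 3 mice per group. Tumours measured by caliper on days 4, 6, 8, 11, 13, 15 and 18. TGI derived from volume change from dosing start relative to untreated controls.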

In series [12] the test system is A549. In words: Antiproliferative activity against human A549 cells assessed as inhibition of cell growth at 0.5 uM in hypoxia condition (200 uM CoCl2) and under irradiation at 8 Gy for 24 hrs and measured after 24 hrs by CCK8 assay (reference value: 64.135%). In kind it is functional.
Series [13] deals with A549. The experiment in a line: Antitumour activity against human A549 cells xenografted in Balb/c mouse assessed as increase in tumour volume at 10 mg/kg, po administered daily and mesured after 7 days. It is filed as functional, organism-based. Put shortly: as §1
The subject of series [14] is A549. In words: Downregulation of VEGF expression in human A549 cells at 5 uM after 24 hrs under normoxic condition by q-PCR analysis relative to control. It is filed as cell-based. Particulars: a549, 24 h.
A short description of series [15]: Cytotoxicity against human NCI-H446 cells assessed as inhibition of cell growth at 0.5 uM after 48 hrs under normoxic condition by CCk-8 assay relative to control. In kind it is cell-based. The method, boiled down:
as §2

Series [16] relates to NCI-H446. In words: Antiproliferative activity against human NCI-H446 cells assessed as hypoxic sensitive enhancement ratio in presence of CoCl2. In kind it is functional.
Series [17] relates to A549. The experiment in a line: Antitumour activity against human A549 cells xenografted in Balb/c mouse assessed as tumour growth inhibition at 50 mg/kg, po administered daily and measured at day 18 relative to control. It is filed as functional. Particulars: 432 h, read-out: TGI. The method, boiled down:
as §4

Series [18] can be described thus: Cytotoxicity against human A549 cells assessed as inhibition of cell growth at 0.5 uM after 48 hrs under normoxic condition by CCk-8 assay relative to control. In kind it is cell-based. The method, boiled down:
as §2

Series [19] has as its system A549. In words: Antitumour activity against human A549 cells xenografted in Balb/c mouse assessed as tumour growth inhibition at 5 mg/kg, po administered daily and measured at day 18 relative to control. In kind it is functional. Particulars: 432 h, read-out: TGI. Put shortly: as §4
Series [20] is described as follows: Toxicity in Balb/c mouse assessed as weight loss at 100 mg/kg, po administered 5 times per week for 2 weeks. Particulars: in vivo, 336 h. It is filed as organism-based. Put shortly:
as §3

For series [21], the target named is Vascular endothelial growth factor receptor 2 (Homo sapiens, UniProt P35968). The experiment in a line: Inhibition of N-terminal GST-tagged human VEGFR2 cytoplasmic domain (790 to 1356 residues) expressed in baculovirus expression system using FAM-22 peptide as substrate incubated for 10 mins followed by substrate addition by caliper method. Put shortly:
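Compounds (DMSO stocks 40 μM–0.2 nM, ten levels) tested in duplicate. Enzyme preincubated with compound 10 min at room temperature, then FAM-P22 peptide/ATP added and incubated at 28 °C. Stopped with EDTA-containing buffer. IC50 obtained by four-parameter Hill fit; staurosporine as reference.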

The nature of series [22]: Toxicity in po dosed Balb/c mouse assessed as maximum tolerated dose administered 5 times per week for 2 weeks. In kind it is organism-based. As to conditions: in vivo.
Series [23] has as its system A549. In words: Antiproliferative activity against human A549 cells assessed as hypoxic sensitive enhancement ratio in presence of CoCl2. In kind it is functional.
Series [24] has as its system A549. The experiment in a line: Antiproliferative activity against human A549 cells assessed as hypoxic sensitive enhancement ratio in presence of Cocl2 under irradiation. It is filed as functional.
Series [25] is described as follows: Toxicity in Balb/c mouse xenografted with human A549 cells assessed as reduction in body weight at 10 mg/kg, po measured up to 8 days. It is filed as organism-based. As to conditions: in vivo, 192 h. Put shortly: as §1

Chain of Vascular endothelial growth factor receptor 2 (P35968 whole entry, the tested form may be a part): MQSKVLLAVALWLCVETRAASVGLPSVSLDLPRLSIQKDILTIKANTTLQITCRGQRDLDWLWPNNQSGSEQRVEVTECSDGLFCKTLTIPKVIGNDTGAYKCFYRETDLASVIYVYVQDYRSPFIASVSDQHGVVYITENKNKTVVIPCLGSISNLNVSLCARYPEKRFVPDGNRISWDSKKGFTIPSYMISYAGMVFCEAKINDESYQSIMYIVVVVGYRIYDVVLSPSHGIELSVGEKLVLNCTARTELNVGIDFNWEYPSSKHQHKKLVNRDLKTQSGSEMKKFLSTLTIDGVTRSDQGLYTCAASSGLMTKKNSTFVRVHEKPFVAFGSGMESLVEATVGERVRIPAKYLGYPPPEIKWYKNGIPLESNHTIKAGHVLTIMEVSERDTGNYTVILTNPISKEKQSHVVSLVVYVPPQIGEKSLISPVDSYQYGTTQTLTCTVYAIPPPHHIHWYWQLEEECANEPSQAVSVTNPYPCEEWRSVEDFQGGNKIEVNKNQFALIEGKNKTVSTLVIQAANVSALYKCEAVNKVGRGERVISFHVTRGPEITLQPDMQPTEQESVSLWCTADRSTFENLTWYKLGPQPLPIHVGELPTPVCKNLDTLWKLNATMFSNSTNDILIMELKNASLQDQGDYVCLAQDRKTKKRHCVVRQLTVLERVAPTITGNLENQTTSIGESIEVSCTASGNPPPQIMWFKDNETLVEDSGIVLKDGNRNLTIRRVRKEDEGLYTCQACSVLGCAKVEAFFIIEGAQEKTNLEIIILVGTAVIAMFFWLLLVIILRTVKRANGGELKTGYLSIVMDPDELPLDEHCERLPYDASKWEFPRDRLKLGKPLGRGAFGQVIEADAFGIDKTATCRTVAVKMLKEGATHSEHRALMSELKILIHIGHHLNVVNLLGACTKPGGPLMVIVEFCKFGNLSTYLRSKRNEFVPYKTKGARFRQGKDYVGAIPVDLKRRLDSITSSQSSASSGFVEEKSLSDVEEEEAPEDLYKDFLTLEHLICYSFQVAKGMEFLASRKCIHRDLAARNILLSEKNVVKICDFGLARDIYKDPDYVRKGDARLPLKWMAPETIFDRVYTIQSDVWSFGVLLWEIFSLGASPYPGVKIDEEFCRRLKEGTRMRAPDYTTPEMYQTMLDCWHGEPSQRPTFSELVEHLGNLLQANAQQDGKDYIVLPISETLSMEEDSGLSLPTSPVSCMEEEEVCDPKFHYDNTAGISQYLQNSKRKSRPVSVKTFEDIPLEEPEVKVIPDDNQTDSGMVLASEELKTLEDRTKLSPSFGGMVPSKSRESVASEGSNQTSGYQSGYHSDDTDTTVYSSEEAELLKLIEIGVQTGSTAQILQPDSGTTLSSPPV
Chain of Epidermal growth factor receptor (P00533 whole entry, the tested form may be a part): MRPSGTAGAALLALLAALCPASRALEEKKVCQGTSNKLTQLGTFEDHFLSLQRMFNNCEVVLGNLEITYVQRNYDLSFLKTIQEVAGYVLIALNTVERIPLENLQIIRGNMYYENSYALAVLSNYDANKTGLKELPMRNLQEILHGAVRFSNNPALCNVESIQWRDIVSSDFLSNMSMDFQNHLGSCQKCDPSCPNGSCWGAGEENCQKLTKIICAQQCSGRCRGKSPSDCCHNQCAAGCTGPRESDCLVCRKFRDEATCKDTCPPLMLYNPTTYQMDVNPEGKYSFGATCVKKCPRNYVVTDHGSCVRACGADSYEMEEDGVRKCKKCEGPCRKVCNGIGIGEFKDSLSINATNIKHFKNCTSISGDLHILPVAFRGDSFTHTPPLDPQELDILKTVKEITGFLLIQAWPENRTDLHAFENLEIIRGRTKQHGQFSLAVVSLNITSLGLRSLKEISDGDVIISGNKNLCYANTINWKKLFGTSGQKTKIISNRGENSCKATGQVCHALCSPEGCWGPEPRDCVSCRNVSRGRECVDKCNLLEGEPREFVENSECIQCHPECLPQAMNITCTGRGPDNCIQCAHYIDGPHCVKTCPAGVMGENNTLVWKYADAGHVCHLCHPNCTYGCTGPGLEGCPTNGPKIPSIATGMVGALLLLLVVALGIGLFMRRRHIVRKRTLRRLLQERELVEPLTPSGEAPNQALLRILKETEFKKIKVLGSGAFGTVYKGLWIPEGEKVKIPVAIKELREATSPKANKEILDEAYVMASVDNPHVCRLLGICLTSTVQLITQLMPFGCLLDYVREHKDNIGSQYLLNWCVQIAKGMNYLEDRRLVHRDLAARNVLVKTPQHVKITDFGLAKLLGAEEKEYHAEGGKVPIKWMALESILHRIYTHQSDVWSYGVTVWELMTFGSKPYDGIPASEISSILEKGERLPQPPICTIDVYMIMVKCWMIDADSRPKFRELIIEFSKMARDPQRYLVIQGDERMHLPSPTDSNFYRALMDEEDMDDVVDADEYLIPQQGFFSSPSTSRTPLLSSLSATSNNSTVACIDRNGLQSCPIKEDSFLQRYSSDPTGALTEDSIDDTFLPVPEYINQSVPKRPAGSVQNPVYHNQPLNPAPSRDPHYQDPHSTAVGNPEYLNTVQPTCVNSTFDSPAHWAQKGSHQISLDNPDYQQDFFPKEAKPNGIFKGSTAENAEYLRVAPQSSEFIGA

The term inhibition denotes the change of the read-out against control, counted positive when it falls. By IC50 is commonly meant the concentration that inhibits the measured activity by half. Lower therefore signals higher potency. In general, MTD refers to the highest dose tested that stayed within the study's limit of toxicity. For `COc1cc2c(Nc3ccc(Br)cc3F)ncnc2cc1OCCOCCNC(=O)Cn1cnc([N+](=O)[O-])n1`, the Activity result in series [1], in [5] and in [20] was “Non-Toxic” each time. The “inhibition (INH)” value in series [2] was found to be 84.37%; in [7], 88.66%; in [10], 75.86%; in series [12], 86.41%. Besides, the “fold change (FC)” value was determined as 0.0011 in series [3] and 0.1571 in series [14]. Moreover, in [4], the inhibition in vivo at 10 mg/kg is 63.9%. The Ratio in [6] was 0.93; in series [16], 1.17; in series [23], 1.32; in series [24], 0.96. The inhibition result in series [8] was “Dose-dependent effect”. For the same compound, the IC50 came to 5.9 nM in series [9] and 36.8 nM in series [21]. For the same compound, in series [11], the inhibition in vivo at 15 mg/kg was 68.3%. Also, in [13], the result was Active. Further, the inhibition at 48 h, 0.5 µM was found to be 18.9% in series [15] and 6.75% in series [18]. Besides, the inhibition in vivo at 50 mg/kg in series [17] worked out at 80.5%. Also, the inhibition in vivo at 5 mg/kg in series [19] came out at 31.2%. The MTD at 336 h in [22] is 100 mg/kg.

For `COc1cc2c(Nc3ccc(Br)cc3F)ncnc2cc1OCC1CCN(C)CC1` [VANDETANIB], the results for the inhibition at 48 h, 0.5 µM in series [15] and in series [18] were 25.6% and 21.1%, respectively. For the same compound, the Activity entry in [25] is listed as “Toxic”.
